Measured values from different studies.
Compare with care: the assays were run in different laboratories. pEC50, pIC50, pKi: −log10 of the molar value.
CA12: Carbonic anhydrase 12 (CA12, Homo sapiens, UniProt O43570)
DRD3: D(3) dopamine receptor (DRD3, Homo sapiens, UniProt P35462)
SLC6A3: Sodium-dependent dopamine transporter (SLC6A3, Homo sapiens, UniProt Q01959)

SMILES | target | test | conditions | endpoint | value
O=C(Oc1ccc(Cl)cc1)c1ccc(=O)oc1 | CA12 | enzyme activity, inhibitor, stopped-flow | – | pKi | 4.12
Cc1[nH]c(C)c(S(=O)(=O)Nc2ccc(C3CC3)c(Cl)c2)c1C(=O)N1CCC(F)(F)C1 | DRD3 | β-arrestin recruitment, antagonist | – | pIC50 | 4.89
Cc1ccc(-n2cc(CNC(=O)c3ccc(=O)oc3)nn2)cc1 | CA12 | enzyme activity, inhibitor, stopped-flow | – | pKi | 4.24
N#C[C@@]12C[C@@H]1[C@@H](n1cnc3c(Nc4ccccc4)nc(C#Cc4ccc(Cl)s4)nc31)[C@H](O)[C@@H]2O | SLC6A3 | ligand displacement, radioligand | – | pKi | 5.82
OCc1ccccc1O[C@@H]1O[C@H](CO)[C@@H](O)[C@H](O)[C@H]1O | Taste receptor type 2 member 16 (TAS2R16, Homo sapiens, UniProt Q9NYV7, N96T) | inositol phosphate, agonist, TR-FRET | – | pEC50 | 2.26
Cc1[nH]c(C)c(S(=O)(=O)Nc2cc(Cl)cc(Cl)c2Cl)c1C(=O)N1CCC(F)(F)C1 | DRD3 | G protein activation, antagonist, BRET | – | pIC50 | 4.83
N#CC[C@@]12C[C@@H]1[C@@H](n1cnc3c(NCc4cccc(Cl)c4)nc(C#Cc4ccc(Cl)s4)nc31)[C@H](O)[C@@H]2O | SLC6A3 | ligand displacement, radioligand | – | pKi | 5.92
Cc1[nH]c(C)c(S(=O)(=O)Nc2ccc(C(F)(F)F)c(Cl)c2)c1C(=O)N1CCN(C(=O)OC(C)(C)C)CC1 | DRD3 | G protein activation, antagonist, BRET | – | pIC50 | 4.54
OC[C@@]12C[C@@H]1[C@@H](n1cnc3c(NCCCCCCc4ccccc4)nc(I)nc31)[C@H](O)[C@@H]2O | SLC6A3 | ligand displacement, radioligand | – | pKi | 6.05
C#CCNC(=O)c1ccc(=O)oc1 | CA12 | enzyme activity, inhibitor, stopped-flow | – | pKi | 4.17
Cc1[nH]c(C)c(S(=O)(=O)Nc2ccc(C(F)(F)F)c(Cl)c2)c1C(=O)N(C)CC(F)(F)F | DRD3 | G protein activation, antagonist, BRET | – | pIC50 | 5.34
O=C(Oc1ccccc1)c1ccc(=O)oc1 | CA12 | enzyme activity, inhibitor, stopped-flow | – | pKi | 4.18
OC[C@@]12C[C@@H]1[C@@H](n1cnc3c(N[C@@H](C4CCC4)C4CC4)nc(C#Cc4ccc(Cl)s4)nc31)[C@H](O)[C@@H]2O | SLC6A3 | ligand displacement, radioligand | – | pKi | 6.05
Cc1ccc(-n2cc(COC(=O)c3ccc(=O)oc3)nn2)cc1 | CA12 | enzyme activity, inhibitor, stopped-flow | – | pKi | 4.20
Cc1c(Cl)c(=O)oc2cc(OCCCCSC#N)ccc12 | CA12 | enzyme activity, inhibitor, stopped-flow | – | pKi | 7.23
O=C(NCc1cn(-c2ccc(Cl)cc2)nn1)c1ccc(=O)oc1 | CA12 | enzyme activity, inhibitor, stopped-flow | – | pKi | 4.21
NCC(=O)O | Glutamate NMDA receptor; GRIN1/GRIN2B (GRIN1/GRIN2B, Homo sapiens, UniProt Q05586+Q13224) | ion current, agonist, two-electrode voltage clamp | oocytes | pEC50 | 6.49
CCOC(=O)[C@@]12C[C@@H]1[C@@H](n1cnc3c(NCCCCCc4ccccc4)nc(I)nc31)[C@H](O)[C@@H]2O | SLC6A3 | ligand displacement, radioligand | – | pKi | 5.80
O=C(OCc1cn(-c2ccccc2)nn1)c1ccc(=O)oc1 | CA12 | enzyme activity, inhibitor, stopped-flow | – | pKi | 4.25
Cc1[nH]c(C)c(S(=O)(=O)Nc2ccc(C(F)(F)F)c(Cl)c2)c1C(=O)NCC(F)(F)F | DRD3 | G protein activation, antagonist, BRET | – | pIC50 | 5.40
CCOC(=O)[C@@]12C[C@@H]1[C@@H](n1cnc3c(NCc4cccc(Cl)c4)nc(C#Cc4ccc(Cl)s4)nc31)[C@H](O)[C@@H]2O | SLC6A3 | ligand displacement, radioligand | – | pKi | 6.03
CCN(C)C(=O)c1c(C)[nH]c(C)c1S(=O)(=O)Nc1ccc(C(F)(F)F)c(Cl)c1 | DRD3 | G protein activation, antagonist, BRET | – | pIC50 | 4.89
CCOC(=O)[C@@]12C[C@@H]1[C@@H](n1cnc3c(NCCCCCc4ccccc4)nc(C#Cc4ccc(Cl)s4)nc31)[C@H](O)[C@@H]2O | SLC6A3 | ligand displacement, radioligand | – | pKi | 5.51
Cc1[nH]c(C)c(S(=O)(=O)Nc2ccc(C(F)(F)F)c(Cl)c2)c1C(=O)N1CC[C@@H](F)C1 | DRD3 | β-arrestin recruitment, antagonist | – | pIC50 | 5.29
N#CC[C@@]12C[C@@H]1[C@@H](n1cnc3c(NC4CC4)nc(C#Cc4ccc(Cl)s4)nc31)[C@H](O)[C@@H]2O | SLC6A3 | ligand displacement, radioligand | – | pEC50 | 6.70
CCOC(=O)c1ccc(=O)oc1 | CA12 | enzyme activity, inhibitor, stopped-flow | – | pKi | 4.03
Cc1[nH]c(C)c(S(=O)(=O)Nc2ccc(C(F)(F)F)c(Cl)c2)c1C(=O)N1C[C@@H](F)[C@H](F)C1 (relative stereo) | DRD3 | G protein activation, antagonist, BRET | – | pIC50 | 6.24
